Test results from ChEMBL document CHEMBL1255335 (Antimicrob Agents Chemother, 2008).
In brackets after ≈: the same amount, converted by molar mass.

Legend:
Escherichia coli [1] = assay: Antibacterial activity against Escherichia coli DH5alpha with deltaampC by agar dilution method; assay type: functional
Escherichia coli [2] = assay: Antibacterial activity against Escherichia coli DH5alpha expressing Klebsiella pneumoniae beta-lactamase SHV-72 by agar dilution method; assay type: functional
Escherichia coli [3] = assay: Antibacterial activity against Escherichia coli DH5alpha expressing Klebsiella pneumoniae beta-lactamase SHV-1 by agar dilution method; assay type: functional
Klebsiella pneumoniae [4] = assay: Antibacterial activity against Klebsiella pneumoniae INSRA1229 harboring SHV-72 Ile8Phe, Ala146Val, and Lys234Arg mutations by agar dilution method
Klebsiella pneumoniae [5] = assay: Antibacterial activity against Klebsiella pneumoniae INSRA1229 harboring SHV-72 Ile8Phe, Ala146Val, and Lys234Arg mutations by agar dilution method in presence of 2 ug/ml clavulanic acid; assay type: functional
Escherichia coli [6] = assay: Antibacterial activity against Escherichia coli DH5alpha expressing Klebsiella pneumoniae beta-lactamase SHV-1 by agar dilution method in presence of 2 ug/ml clavulanic acid; assay type: functional
Escherichia coli [7] = assay: Antibacterial activity against Escherichia coli DH5alpha expressing Klebsiella pneumoniae beta-lactamase SHV-72 by agar dilution method in presence of 2 ug/ml clavulanic acid; assay type: functional
Escherichia coli [8] = assay: Antibacterial activity against Escherichia coli DH5alpha with deltaampC by agar dilution method in presence of 2 ug/ml clavulanic acid; assay type: functional
Escherichia coli [9] = assay: Antibacterial activity against Escherichia coli DH5alpha with deltaampC by agar dilution method in presence of 4 ug/ml Tazobactam; assay type: functional
Escherichia coli [10] = assay: Antibacterial activity against Escherichia coli DH5alpha expressing Klebsiella pneumoniae beta-lactamase SHV-1 by agar dilution method in presence of 4 ug/ml Tazobactam; assay type: functional
Klebsiella pneumoniae [11] = assay: Antibacterial activity against Klebsiella pneumoniae INSRA1229 harboring SHV-72 Ile8Phe, Ala146Val, and Lys234Arg mutations in presence of 4 ug/ml Tazobactam; assay type: functional
Escherichia coli [12] = assay: Antibacterial activity against Escherichia coli DH5alpha expressing Klebsiella pneumoniae beta-lactamase SHV-72 by agar dilution method in presence of 4 ug/ml Tazobactam; assay type: functional
[13] = substrate: CC1(C)S[C@@H]2[C@H](NC(=O)[C@H](C(=O)O)c3ccsc3)C(=O)N2[C@H]1C(=O)O; assay: (§1) Activity of Klebsiella pneumoniae Beta-Lactamase SHV-1
In short: (§2)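 SHV-1 or SHV-72 came from E. coli DH5α ΔampC clones grown 18 h at 37°C. Enzymes were purified by ion exchange then gel filtration, with protein measured by BCA. Km and kcat were measured by pH-stat microacidimetry, fitting complete hydrolysis time courses by nonlinear least squares, three determinations per substrate.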

[14] = substrate: CC1(C)S[C@@H]2[C@H](NC(=O)Cc3ccccc3)C(=O)N2[C@H]1C(=O)O; assay: as §1; in short: as §2
[15] = substrate: CC1(C)S[C@@H]2[C@H](NC(=O)[C@H](C(=O)O)c3ccsc3)C(=O)N2[C@H]1C(=O)O; assay: (§3) Ratio of Kcat to Km for Klebsiella pneumoniae Beta-Lactamase SHV-1
In short: (§4)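 kcat/Km came from Km and kcat of purified enzyme, which was expressed in E. coli DH5α ΔampC and purified by ion exchange then gel filtration. Both constants were measured by computerized pH-stat microacidimetry, with complete hydrolysis progress curves fitted by nonlinear least-squares regression. Each substrate was run three times.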

[16] = substrate: CC1(C)S[C@@H]2[C@H](NC(=O)Cc3ccccc3)C(=O)N2[C@H]1C(=O)O; assay: as §3; in short: as §4
[17] = substrate: CCN1CCN(C(=O)N[C@@H](C(=O)N[C@@H]2C(=O)N3[C@@H]2SC(C)(C)[C@@H]3C(=O)O)c2ccccc2)C(=O)C1=O; assay: as §3; in short: as §4
[18] = substrate: CC1(C)S[C@@H]2[C@H](NC(=O)[C@H](C(=O)O)c3ccsc3)C(=O)N2[C@H]1C(=O)O; assay: (§5) Ratio of Kcat to Km for Klebsiella pneumoniae Beta-Lactamase SHV-72; in short: as §4
[19] = substrate: CC1(C)S[C@@H]2[C@H](NC(=O)[C@H](N)c3ccc(O)cc3)C(=O)N2[C@H]1C(=O)O; assay: as §5; in short: as §4
[20] = substrate: CC(=O)OCC1=C(C(=O)O)N2C(=O)[C@@H](NC(=O)Cc3cccs3)[C@H]2SC1; assay: as §5; in short: as §4
[21] = substrate: CC1(C)S[C@@H]2[C@H](NC(=O)Cc3ccccc3)C(=O)N2[C@H]1C(=O)O; assay: as §5; in short: as §4
[22] = substrate: CCN1CCN(C(=O)N[C@@H](C(=O)N[C@@H]2C(=O)N3[C@@H]2SC(C)(C)[C@@H]3C(=O)O)c2ccccc2)C(=O)C1=O; assay: as §5; in short: as §4
[23] = substrate: CC1(C)S[C@@H]2[C@H](NC(=O)[C@H](C(=O)O)c3ccsc3)C(=O)N2[C@H]1C(=O)O; assay: (§6) Activity of Klebsiella pneumoniae Beta-Lactamase SHV-72; in short: as §2
[24] = substrate: CO/N=C(\C(=O)N[C@@H]1C(=O)N2C(C(=O)O)=C(COC(C)=O)CS[C@H]12)c1csc(N)n1; assay: as §6; in short: as §2
[25] = substrate: CC1(C)S[C@@H]2[C@H](NC(=O)[C@H](N)c3ccc(O)cc3)C(=O)N2[C@H]1C(=O)O; assay: as §6; in short: as §2
[26] = substrate: CC(=O)OCC1=C(C(=O)O)N2C(=O)[C@@H](NC(=O)Cc3cccs3)[C@H]2SC1; assay: as §6; in short: as §2
[27] = substrate: CC1(C)S[C@@H]2[C@H](NC(=O)Cc3ccccc3)C(=O)N2[C@H]1C(=O)O; assay: as §6; in short: as §2
[28] = substrate: CCN1CCN(C(=O)N[C@@H](C(=O)N[C@@H]2C(=O)N3[C@@H]2SC(C)(C)[C@@H]3C(=O)O)c2ccccc2)C(=O)C1=O; assay: as §6; in short: as §2
[29] = substrate: CC(C)(O/N=C(\C(=O)N[C@@H]1C(=O)N2C(C(=O)[O-])=C(C[n+]3ccccc3)CS[C@H]12)c1csc(N)n1)C(=O)O; assay: as §6; in short: as §2
[30] = Escherichia coli, DH5alpha, read-out: MIC

Molecule	MIC (Escherichia coli [1])	MIC (Escherichia coli [2]; [30])	MIC (Escherichia coli [3])	MIC (Klebsiella pneumoniae [4])	also measured
CO/N=C(\C(=O)N[C@@H]1C(=O)N2C(C(=O)[O-])=C(C[N+]3(C)CCCC3)CS[C@H]12)c1csc(N)n1	0.03 µg/mL (≈ 0.0624 µM)	0.03 µg/mL (≈ 0.0624 µM)	0.03 µg/mL (≈ 0.0624 µM)	0.03 µg/mL (≈ 0.0624 µM)	–
CC1(C)S[C@@H]2[C@H](/N=C/N3CCCCCC3)C(=O)N2[C@H]1C(=O)O [AMDINOCILLIN]	0.125 µg/mL (≈ 0.384 µM)	0.25 µg/mL (≈ 0.768 µM)	0.5 µg/mL (≈ 1.54 µM)	0.25 µg/mL (≈ 0.768 µM)	–
CC1(C)S[C@@H]2[C@H](NC(=O)[C@H](N)c3ccc(O)cc3)C(=O)N2[C@H]1C(=O)O [AMOXICILLIN]	8 µg/mL (≈ 21.9 µM)	512 µg/mL (≈ 1400 µM)	2050 µg/mL (≈ 5600 µM)	2050 µg/mL (≈ 5600 µM)	MIC (Klebsiella pneumoniae [5]): 64 µM; MIC (Escherichia coli [6]): 8 µM; MIC (Escherichia coli [7]): 64 µM; MIC (Escherichia coli [8]): 8 µM
CCN1CCN(C(=O)N[C@@H](C(=O)N[C@@H]2C(=O)N3C(C(=O)O)=C(CSc4nnnn4C)CS[C@H]23)c2ccc(O)cc2)C(=O)C1=O [CEFOPERAZONE]	≤ 0.25 µg/mL	≤ 0.25 µg/mL	4 µg/mL (≈ 6.2 µM)	2 µg/mL (≈ 3.1 µM)	–
CO/N=C(\C(=O)N[C@@H]1C(=O)N2C(C(=O)O)=C(COC(C)=O)CS[C@H]12)c1csc(N)n1 [CEFOTAXIME]	0.06 µg/mL (≈ 0.132 µM)	0.06 µg/mL (≈ 0.132 µM)	0.06 µg/mL (≈ 0.132 µM)	0.125 µg/mL (≈ 0.274 µM)	MIC (Klebsiella pneumoniae [5]): 0.06 µg/mL; MIC (Escherichia coli [6]): 0.06 µg/mL; MIC (Escherichia coli [7]): 0.06 µg/mL; MIC (Escherichia coli [8]): 0.06 µg/mL
CO[C@@]1(NC(=O)Cc2cccs2)C(=O)N2C(C(=O)O)=C(COC(N)=O)CS[C@@H]21 [CEFOXITIN]	4 µg/mL (≈ 9.36 µM)	8 µg/mL (≈ 18.7 µM)	8 µg/mL (≈ 18.7 µM)	4 µg/mL (≈ 9.36 µM)	–
CC(C)(O/N=C(\C(=O)N[C@@H]1C(=O)N2C(C(=O)[O-])=C(C[n+]3ccccc3)CS[C@H]12)c1csc(N)n1)C(=O)O [CEFTAZIDIME]	0.25 µg/mL (≈ 0.457 µM)	0.25 µg/mL (≈ 0.457 µM)	0.5 µg/mL (≈ 0.915 µM)	–	MIC (Escherichia coli [6]): 0.25 µg/mL; MIC (Escherichia coli [7]): 0.25 µg/mL; MIC (Escherichia coli [8]): 0.125 µg/mL
CO/N=C(\C(=O)N[C@@H]1C(=O)N2C(C(=O)O)=C(CSc3nc(=O)c(O)nn3C)CS[C@H]12)c1csc(N)n1 [CEFTRIAXONE]	0.03 µg/mL (≈ 0.0541 µM)	0.03 µg/mL (≈ 0.0541 µM)	0.03 µg/mL (≈ 0.0541 µM)	0.03 µg/mL (≈ 0.0541 µM)	MIC (Klebsiella pneumoniae [5]): ≤ 0.015 µg/mL; MIC (Escherichia coli [6]): 0.03 µg/mL; MIC (Escherichia coli [2]): 0.03 µg/mL (≈ 0.0541 µM); MIC (Escherichia coli [8]): 0.06 µg/mL
CO/N=C(\C(=O)N[C@@H]1C(=O)N2C(C(=O)O)=C(COC(N)=O)CS[C@H]12)c1ccco1 [CEFUROXIME]	4 µg/mL (≈ 9.43 µM)	8 µg/mL (≈ 18.9 µM)	4 µg/mL (≈ 9.43 µM)	2 µg/mL (≈ 4.71 µM)	–
CC(=O)OCC1=C(C(=O)O)N2C(=O)[C@@H](NC(=O)Cc3cccs3)[C@H]2SC1 [CEPHALOTHIN]	8 µg/mL (≈ 20.2 µM)	4 µg/mL (≈ 10.1 µM)	16 µg/mL (≈ 40.4 µM)	8 µg/mL (≈ 20.2 µM)	–
O=C(O)c1cn(C2CC2)c2cc(N3CCNCC3)c(F)cc2c1=O [CIPROFLOXACIN]	≤ 0.125 µg/mL	≤ 0.125 µg/mL	≤ 0.125 µg/mL	≤ 0.125 µg/mL	–
C[C@@H](O)[C@H]1C(=O)N2C(C(=O)O)=C(SCCNC=N)C[C@H]12 [IMIPENEM ANHYDROUS]	–	–	–	0.125 µg/mL (≈ 0.418 µM)	–
CCN1CCN(C(=O)N[C@@H](C(=O)N[C@@H]2C(=O)N3[C@@H]2SC(C)(C)[C@@H]3C(=O)O)c2ccccc2)C(=O)C1=O [PIPERACILLIN]	2 µg/mL (≈ 3.86 µM)	4 µg/mL (≈ 7.73 µM)	64 µg/mL (≈ 124 µM)	32 µg/mL (≈ 61.8 µM)	MIC (Escherichia coli [9]): 2 µM; MIC (Escherichia coli [10]): 2 µM; MIC (Klebsiella pneumoniae [11]): 2 µM; MIC (Escherichia coli [12]): 2 µM
CC1(C)S[C@@H]2[C@H](NC(=O)[C@H](C(=O)O)c3ccsc3)C(=O)N2[C@H]1C(=O)O [TICARCILLIN]	4 µg/mL (≈ 10.4 µM)	8 µg/mL (≈ 20.8 µM)	1020 µg/mL (≈ 2660 µM)	512 µg/mL (≈ 1330 µM)	–
COc1cc(Cc2cnc(N)nc2N)cc(OC)c1OC [TRIMETHOPRIM]	≤ 0.125 µg/mL	≤ 0.125 µg/mL	≤ 0.125 µg/mL	0.5 µg/mL (≈ 1.72 µM)	–
GENTAMICIN	< 0.125 µg/mL	–	0.25 µg/mL	–	MIC (Escherichia coli [2]): 0.25 µg/mL
Beta-lactamase SHV-1 (Klebsiella pneumoniae), P0AD64 (protein) MRYIRLCIISLLATLPLAVHASPQPLEQIKLSESQLSGRVGMIEMDLASGRTLTAWRADERFPMMSTFKVVLCGAVLARVDAGDEQLERKIHYRQQDLVDYSPVSEKHLADGMTVGELCAAAITMSDNSAANLLLATVGGPAGLTAFLRQIGDNVTRLDRWETELNEALPGDARDTTTPASMAATLRKLLTSQRLSARSQRQLLQWMVDDRVAGPLIRSVLPAGWFIADKTGAGERGARGIVALLGPNNKAERIVVIYLRDTPASMAERNQQIAGIGAALIEHWQR	–	–	–	–	Km [13]: 11 µM; kcat [14]: 1940 s⁻¹; kcat/Km [15]: 20 µM⁻¹ s⁻¹; kcat/Km [16]: 84.2 µM⁻¹ s⁻¹; kcat/Km [17]: 62.1 µM⁻¹ s⁻¹
Beta-lactamase SHV-72 (Klebsiella pneumoniae), A0ZX81 (protein) MRYFRLCIISLLATLPLAVHASPQPLEQIKLSESQLSGRVGMIEMDLASGRTLTAWRADERFPMMSTFKVVLCGAVLARVDAGDEQLERKIHYRQQDLVDYSPVSEKHLADGMTVGELCAAAITMSDNSAANLLLATVGGPVGLTAFLRQIGDNVTRLDRWETELNEALPGDARDTTTPASMAATLRKLLTSQRLSARSQRQLLQWMVDDRVAGPLIRSVLPAGWFIADRTGAGERGARGIVALLGPNNKAERIVVIYLRDTPASMAERNQQIAGIGAALIEHWQR	–	–	–	–	kcat/Km [18]: 35.5 µM⁻¹ s⁻¹; kcat/Km [19]: 226 µM⁻¹ s⁻¹; kcat/Km [20]: 0.3 µM⁻¹ s⁻¹; kcat/Km [21]: 286 µM⁻¹ s⁻¹; kcat/Km [22]: 44.6 µM⁻¹ s⁻¹; Km [23]: 36 µM; kcat [23]: 1280 s⁻¹; kcat [24]: < 0.1 s⁻¹; Km [25]: 26 µM; kcat [25]: 5880 s⁻¹; Km [26]: 141 µM; kcat [26]: 38 s⁻¹; Km [27]: 19 µM; kcat [27]: 5440 s⁻¹; Km [28]: 43 µM; kcat [28]: 1920 s⁻¹; kcat [29]: < 0.1 s⁻¹
